Source: ChEMBL document CHEMBL2331329, “Synthesis and biological evaluation of 2-(alkoxycarbonyl)-3-anilinobenzo[b]thiophenes and thieno[2,3-b]pyridines as new potent anticancer agents” (J Med Chem, 2013)

Key:
[1] = Cytotoxicity against human SEM cells after 72 hrs by MTT assay; assay type: functional, cell-based
In short: (§1)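 Cells plated at 8 × 10^3 per well, 18 h at 37 °C, 5% CO2, then fresh medium with graded compound concentrations (DMSO ≤0.25%) for 72 h. Jurkat, SEM, HL-60 grown in RPMI-1640; A549, HeLa, HT-29, MCF-7 in DMEM; 10% FBS with penicillin/streptomycin. MTT viability read-out; IC50 vs 0.25% DMSO controls; mean ± SE of at least three independent experiments.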

[2] = test system: HL-60; experiment: Cytotoxicity against human HL60 cells after 72 hrs by MTT assay; assay type: functional, cell-based; settings: HL-60, 72 h
[3] = test system: MCF7; experiment: Cytotoxicity against human MCF7 cells after 72 hrs by MTT assay; assay type: functional, cell-based; settings: MCF7, 72 h
[4] = test system: A549; experiment: Cytotoxicity against human A549 cells after 72 hrs by MTT assay; assay type: functional, cell-based; settings: A549, 72 h
[5] = test system: Jurkat; experiment: Cytotoxicity against human Jurkat cells after 72 hrs by MTT assay; assay type: functional, cell-based; in short: as §1
[6] = test system: HT-29; experiment: Cytotoxicity against human HT-29 cells after 72 hrs by MTT assay; assay type: functional, cell-based; settings: HT-29, 72 h
[7] = test system: HeLa; experiment: Cytotoxicity against human HeLa cells after 72 hrs by MTT assay; assay type: functional, cell-based
[8] = organism: Bos taurus; experiment: Displacement of [3H]colchicine from bovine brain tubulin at 5 uM after 20 mins by turbidimetric analysis
[9] = organism: Bos taurus; experiment: Displacement of [3H]colchicine from bovine brain tubulin at 1 uM after 20 mins by turbidimetric analysis
[10] = Inhibition of bovine brain tubulin polymerization after 20 mins by turbidimetric analysis; parameters: species or system Bos taurus
In short: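 Bovine brain tubulin (10 μM) preincubated with varying compound concentrations in glutamate buffer at 30 °C, chilled to 0 °C, 0.4 mM GTP added, then warmed to 30 °C in a recording spectrophotometer.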

[11] = test system: CCRF-CEM; experiment: Cytotoxicity against human CEM cells after 72 hrs by MTT assay; assay type: functional, cell-based
In short: (§2)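 MTT viability test: 8 × 10^3 cells per well settled 18 h at 37 °C, 5% CO2, then given fresh medium with compound (from 10 mM DMSO stocks, final DMSO ≤0.25%) for 72 h. […] CEMVbl-100 is a vinblastine-selected P-gp line; LoVoDoxo is grown in Ham's F12 with 0.1 μg/mL doxorubicin. Resistance index = resistant IC50/parental IC50.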

[12] = test system: CCRF-CEM; experiment: Resistance index, ratio of IC50 for human CEM/VBL100 cells to IC50 for human CEM cells; assay type: functional; in short: as §2
[13] = Cytotoxicity against human CEM/VBL100 cells after 72 hrs by MTT assay; assay type: functional, cell-based; settings: CEM/VBL100, 72 h; in short: as §2
[14] = Cytotoxicity against human A549-T12 cells after 72 hrs by MTT assay; assay type: functional, cell-based; settings: A549, 72 h
In short: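 Mean ± SE of at least three independent experiments. Resistance ratio = IC50 in resistant line/IC50 in nonresistant line.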

inhibition [8] [%] | inhibition [9] [%] | IC50 [10] [nM] | Structure (SMILES) | IC50 [1] [nM] | IC50 [2] [nM] | IC50 [3] [nM] | IC50 [4] [nM] | IC50 [5] [nM] | IC50 [6] [nM] | IC50 [7] [nM] | IC50 [11] [nM] | Ratio IC50 [12] | IC50 [13] [nM] | IC50 [14] [nM]
 |  |  | COC(=O)c1sc2ncccc2c1Nc1cc(OC)c(OC)c(OC)c1 | 348 | 2920 | 2640 | 3850 | 1110 | 542 |  |  |  |  | 
 |  |  | CCOC(=O)c1sc2ccccc2c1Nc1cc(OC)c(OC)c(OC)c1 | 1900 | 5490 | 6390 | 8530 | 3020 | 1610 | 3100 |  |  |  | 
 |  |  | COC(=O)c1sc2c(C)cccc2c1Nc1cc(OC)c(OC)c(OC)c1 | 1630 | 4270 | 4550 | 3930 |  | 552 | 1730 |  |  |  | 
94 | 77 | 810 | CCOC(=O)c1sc2cc(OC)ccc2c1Nc1cc(OC)c(OC)c(OC)c1 | 10.2 | 31.6 | 5.6 | 8.9 | 3.3 |  | 0.56 |  |  |  | 
 |  |  | COC(=O)c1sc2cccc(C)c2c1Nc1cc(OC)c(OC)c(OC)c1 | 2500 | 3380 | 8190 | 4580 | 6710 | 1020 | 1300 |  |  |  | 
 |  |  | CC[C@]1(O)C[C@@H]2CN(CCc3c([nH]c4ccccc34)[C@@](C(=O)OC)(c3cc4c(cc3OC)N(C)[C@H]3[C@@](O)(C(=O)OC)[C@H](OC(C)=O)[C@]5(CC)C=CCN6CC[C@]43[C@@H]65)C2)C1 [VINBLASTINE] |  |  |  |  |  |  |  | 2 | 105 | 211 | 
 |  |  | CC(=O)O[C@H]1C(=O)[C@@]2(C)[C@H]([C@H](OC(=O)c3ccccc3)[C@]3(O)C[C@H](OC(=O)[C@H](O)[C@@H](NC(=O)c4ccccc4)c4ccccc4)C(C)=C1C3(C)C)[C@]1(OC(C)=O)CO[C@@H]1C[C@@H]2O [PACLITAXEL] |  |  |  |  |  |  |  |  |  |  | 92.3
89 | 58 | 1100 | CCOC(=O)c1sc2cc(C)ccc2c1Nc1cc(OC)c(OC)c(OC)c1 | 1.5 | 3.9 | 9 | 7.2 | 0.4 | 6 | 0.38 |  |  |  | 
 |  |  | CCOC(=O)c1sc2cccc(C)c2c1Nc1cc(OC)c(OC)c(OC)c1 | 1930 | 7380 | 4150 | 6250 | 5670 | 3610 | 2520 |  |  |  | 
